Data as given in ChEMBL document CHEMBL1145978, “New N-n-propyl-substituted 3-aryl- and 3-cyclohexylpiperidines as partial agonists at the D4 dopamine receptor” (J Med Chem, 2003).

What was measured:
[1] = molecular target: D(1A) dopamine receptor (Bos taurus, UniProt Q95136); experiment: Affinity for Dopamine receptor D1 using [3H]SCH-23390 was carried out on bovine retinal membrane preparations; set-up: species or system Retina
Procedure, shortened: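 Bovine retinal membranes were homogenized in Tris 50 mM, EDTA 1, CaCl2 1.5, MgCl2 4, KCl 5, NaCl 120 mM, pH 7.4, and used at about 4 mg wet tissue/mL. They were incubated with 0.5 nM [3H]-SCH23390 for 20 min at 30 °C, in duplicate. Nonspecific binding was set with 2 mM DA, and bound ligand was separated by vacuum filtration. Ki was derived from IC50 using Kd 2 nM.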

[2] = molecular target: T1, D(2) dopamine receptor (Bos taurus, UniProt P20288); experiment: Affinity for Dopamine receptor D2 using [3H]YM-09151-2 was carried out on bovine retinal membrane preparations (high-affinity); set-up: species or system Retina
T1 sequence (P20288 whole entry): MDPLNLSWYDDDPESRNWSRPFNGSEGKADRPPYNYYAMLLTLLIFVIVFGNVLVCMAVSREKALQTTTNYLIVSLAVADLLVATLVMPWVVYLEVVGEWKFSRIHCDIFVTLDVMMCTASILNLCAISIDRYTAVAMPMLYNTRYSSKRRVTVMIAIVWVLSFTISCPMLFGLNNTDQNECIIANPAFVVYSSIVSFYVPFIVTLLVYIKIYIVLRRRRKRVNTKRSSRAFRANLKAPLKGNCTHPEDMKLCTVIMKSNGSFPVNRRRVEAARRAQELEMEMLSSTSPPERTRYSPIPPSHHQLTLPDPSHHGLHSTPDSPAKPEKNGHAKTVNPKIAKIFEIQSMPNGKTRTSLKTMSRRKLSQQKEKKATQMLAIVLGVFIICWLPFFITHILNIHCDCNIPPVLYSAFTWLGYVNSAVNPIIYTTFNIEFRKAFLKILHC
Procedure, shortened: (§1)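 Retinal membranes were prepared in Tris/EDTA/Ca/Mg/K/NaCl saline, pH 7.4, at about 4 mg wet tissue/mL. They were incubated with 0.1 nM [3H]-YM-09-151-2 at 30 °C for 60 min, in duplicate, with 2 mM DA defining nonspecific binding, followed by rapid filtration. Displacement curves were fitted to a two-site model, giving high- and low-affinity Ki from IC50 using Kd 0.4 nM.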

[3] = molecular target: T1, D(2) dopamine receptor; experiment: Affinity for Dopamine receptor D2 using [3H]YM-09151-2 was carried out on bovine retinal membrane preparations (low-affinity); set-up: species or system Retina; procedure, shortened: as §1
[4] = molecular target: T1, D(2) dopamine receptor; experiment: Affinity for Dopamine receptor D2 using [3H]-YM-09151-2 was carried out on bovine striatal membrane preparations; set-up: species or system Striatum
Procedure, shortened: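 Competition binding on bovine striatal membranes: homogenised in Tris 50, EDTA 1, CaCl2 1.5, MgCl2 4, KCl 5, NaCl 120 mM, pH 7.4; centrifuged 48 000 g, 20 min, 4 °C, washed, used at ~1.25 mg wet tissue/mL. 0.1 nM [3H]-YM-09-151-2 (Kd 0.4 nM), 60 min at 30 °C, duplicates; nonspecific with 2 mM DA; vacuum filtration; Ki from IC50.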

Chain of D(1A) dopamine receptor (Q95136 whole entry): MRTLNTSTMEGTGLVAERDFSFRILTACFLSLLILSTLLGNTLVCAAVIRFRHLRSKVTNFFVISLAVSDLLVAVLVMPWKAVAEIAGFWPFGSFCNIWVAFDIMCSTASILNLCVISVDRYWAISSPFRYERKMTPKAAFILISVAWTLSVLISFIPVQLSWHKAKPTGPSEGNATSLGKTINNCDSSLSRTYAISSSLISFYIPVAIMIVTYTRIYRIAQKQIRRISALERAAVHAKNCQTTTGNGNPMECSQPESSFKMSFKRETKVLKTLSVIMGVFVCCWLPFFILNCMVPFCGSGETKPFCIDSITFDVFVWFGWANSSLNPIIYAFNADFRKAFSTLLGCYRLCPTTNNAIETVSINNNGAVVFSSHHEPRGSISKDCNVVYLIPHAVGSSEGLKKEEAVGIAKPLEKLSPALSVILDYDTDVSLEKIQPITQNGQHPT

Ki [4] | SMILES | Ki [1] | Ki [2] | Ki [3]
20 µM | CCCN1CCCC(C2CCC(C)CC2)C1 (centres undefined) | > 10 µM | 0.004 µM | 64 µM
18.3 µM | Cc1cccc(C(=O)NCN2CCN(c3ccccc3C#N)CC2)c1 [PD-168,077] | > 10 µM | 0.025 µM | 6.3 µM
10 µM | CCCN1CCCC(C2CCCC(C)C2)C1 (centres undefined) | > 10 µM | 0.005 µM | 27 µM
14.4 µM | CCCN1CCCC(C2CCCCC2)C1 (centres undefined) | > 10 µM | 0.004 µM | 24.9 µM
– | CCCN1CCCC(c2cccc(C)c2)C1 (centres undefined) | > 10 µM | 0.042 µM | 15.9 µM
0.42 µM | CCCN1CCCC(C2CCCCC2C)C1 (centres undefined) | > 10 µM | 0.026 µM | 43.2 µM

SMILES | Ki [4] | Ki [1] | Ki [2] | Ki [3]
CCCN1CCCC(c2ccccc2C)C1 (centres undefined) | 1.51 µM | > 10 µM | 0.449 µM | 26.7 µM
CCCN1CCCC(c2ccc(C)c(C)c2)C1 (centres undefined) | 8.1 µM | > 10 µM | 0.027 µM | 7.6 µM
CCCN1CCCC(c2ccccc2)C1 (centres undefined) | 10.8 µM | > 10 µM | 0.039 µM | 43.7 µM
CCCN1CCCC(c2ccc(C)cc2)C1 (centres undefined) | 13.8 µM | > 10 µM | 0.044 µM | 35.4 µM
